Results: ChEMBL document CHEMBL4819117, “Probing cytochrome P450 (CYP) bioactivation with chloromethylindoline bioprecursors derived from the duocarmycin family of compounds” (Bioorg Med Chem, 2021)

How the values were obtained:
[1] = tested on: EJ; test: Antiproliferative activity against human EJ138 cells deficit in CYPs assessed as inhibition of cell growth after 96 hrs by MTT assay; assay type: functional, cell-based
Method in brief: (§1)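 Cells kept as monolayers at 37 °C in 5% CO2: EJ-138 and RT112 in RPMI 1640 with 10% FBS, sodium pyruvate and 2 mM L-glutamine; CHO and CHO-1A1 in DMEM. Compounds were taken from DMSO stocks into medium over 0.001–100 μM, with final DMSO ≤0.1%. Exposure lasted 96 h, then MTT read-out. IC50 values are mean ± SD of at least three independent assays.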

[2] = tested on: RT-112; test: Antiproliferative activity against human RT112 cells proficient in CYP1A1 assessed as inhibition of cell growth after 96 hrs by MTT assay; assay type: functional, cell-based; details: RT-112, 96 h; method in brief: as §1
[3] = tested on: CHO; test: Antiproliferative activity against wild type chinese hamster CHO cells deficit in CYPs assessed as inhibition of cell growth after 96 hrs by MTT assay; assay type: functional, cell-based; details: Cricetulus griseus; method in brief: as §1
[4] = tested on: CHO; test: Antiproliferative activity against chinese hamster CHO cells transfected with CYP1A1 assessed as inhibition of cell growth after 96 hrs by MTT assay; assay type: functional, cell-based; details: Cricetulus griseus; method in brief: as §1
[5] = tested on: EJ; test: Antiproliferative activity against human EJ138 cells assessed as inhibition of cell growth preincubated for 1 hr with CYP null bactosomes measured after 96 hrs by MTT assay; assay type: functional, cell-based
Method in brief: (§2)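 Compound (50 μM) incubated 1 h at 37 °C with 20 pmol CYP bactosomes (CYP null, 1A1, 1A2, 1B1 or 3A4) in 2 mM NADPH, 1 mM MgCl₂, Tris-HCl pH 7.4. Metabolites were extracted with acetonitrile, centrifuged, and the supernatant dried and taken up in DMSO. EJ138 cells were exposed 96 h and growth read by MTT assay.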

[6] = tested on: EJ; test: Antiproliferative activity against human EJ138 cells assessed as inhibition of cell growth preincubated for 1 hr with human CYP1A1 expressing bactosomes measured after 96 hrs by MTT assay; assay type: functional, cell-based; method in brief: as §2
[7] = tested on: EJ; test: Antiproliferative activity against human EJ138 cells assessed as inhibition of cell growth preincubated for 1 hr with human CYP1A2 expressing bactosomes measured after 96 hrs by MTT assay; assay type: functional, cell-based; method in brief: as §2
[8] = tested on: EJ; test: Antiproliferative activity against human EJ138 cells assessed as inhibition of cell growth preincubated for 1 hr with human CYP1B1 expressing bactosomes measured after 96 hrs by MTT assay; assay type: functional, cell-based; method in brief: as §2
[9] = tested on: EJ; test: Antiproliferative activity against human EJ138 cells assessed as inhibition of cell growth preincubated for 1 hr with human CYP3A4 expressing bactosomes measured after 96 hrs by MTT assay; assay type: functional, cell-based; method in brief: as §2
[10] = tested on: EJ; test: Potentiation factor, ratio of IC50 for antiproliferative activity against human EJ138 cells preincubated for 1 hr with CYP null bactosomes to IC50 for antiproliferative activity against human EJ138 cells preincubated for 1 hr with human CYP1A1 expressing bactosomes; assay type: functional
Method in brief: (§3)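 Potentiation factor = IC₅₀ in EJ138 given control (CYP null) bactosome extract ÷ IC₅₀ with the named CYP isoform extract. Extracts came from 1 h, 37 °C incubations of 50 μM compound with 20 pmol bactosomes plus 2 mM NADPH, 1 mM MgCl₂, Tris-HCl pH 7.4. Cells were exposed 96 h and read by MTT.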

[11] = tested on: EJ; test: Potentiation factor, ratio of IC50 for antiproliferative activity against human EJ138 cells preincubated for 1 hr with CYP null bactosomes to IC50 for antiproliferative activity against human EJ138 cells preincubated for 1 hr with human CYP1A2 expressing bactosomes; assay type: functional; method in brief: as §3
[12] = tested on: EJ; test: Potentiation factor, ratio of IC50 for antiproliferative activity against human EJ138 cells preincubated for 1 hr with CYP null bactosomes to IC50 for antiproliferative activity against human EJ138 cells preincubated for 1 hr with human CYP1B1 expressing bactosomes; assay type: functional; method in brief: as §3
[13] = tested on: EJ; test: Potentiation factor, ratio of IC50 for antiproliferative activity against human EJ138 cells preincubated for 1 hr with CYP null bactosomes to IC50 for antiproliferative activity against human EJ138 cells preincubated for 1 hr with human CYP3A4 expressing bactosomes; assay type: functional; method in brief: as §3
[14] = target: T1, Cytochrome P450 1A1 (Homo sapiens, UniProt P04798); test: Drug metabolism assessed as recombinant human CYP1A1-mediated metabolite M1 with m/z of 375.1 formation at 50 uM incubated for 1 hr in presence of reconstituted protein system by LC-MS analysis; assay type: ADME; details: recombinant enzyme
T1 sequence (P04798 whole entry): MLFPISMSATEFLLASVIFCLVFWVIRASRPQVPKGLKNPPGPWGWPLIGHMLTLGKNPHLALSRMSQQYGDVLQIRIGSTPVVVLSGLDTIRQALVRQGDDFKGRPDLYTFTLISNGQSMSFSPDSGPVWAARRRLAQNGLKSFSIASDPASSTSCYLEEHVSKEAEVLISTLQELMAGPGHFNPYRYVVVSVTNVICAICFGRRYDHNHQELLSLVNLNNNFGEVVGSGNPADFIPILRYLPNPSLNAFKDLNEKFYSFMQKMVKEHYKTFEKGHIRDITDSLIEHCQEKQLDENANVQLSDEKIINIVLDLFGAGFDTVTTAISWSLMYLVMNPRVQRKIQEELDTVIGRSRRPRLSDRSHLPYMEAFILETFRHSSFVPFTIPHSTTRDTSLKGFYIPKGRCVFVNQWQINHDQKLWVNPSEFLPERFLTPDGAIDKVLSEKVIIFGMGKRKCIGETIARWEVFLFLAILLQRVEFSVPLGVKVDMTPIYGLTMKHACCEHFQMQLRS
Method in brief: (§4)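 Substrate at 50 μM with human recombinant CYP1A1 in a reconstituted system: NADPH cytochrome P450 reductase plus freshly prepared DLPC (240 μM) in 100 mM potassium phosphate, pH 7.4. Mixture pre-warmed 3 min at 37 °C, started with NADPH (final 1 mM), incubated 1 h and extracted into dichloromethane. Analysis by reverse-phase HPLC with photodiode array detection and ESI+ quadrupole MS.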

[15] = target: T1, Cytochrome P450 1A1; test: Drug metabolism assessed as recombinant human CYP1A1-mediated metabolite M2 with m/z of 345.1 formation at 50 uM incubated for 1 hr in presence of reconstituted protein system by LC-MS analysis; assay type: ADME; details: recombinant enzyme; method in brief: as §4
[16] = target: T1, Cytochrome P450 1A1; test: Drug metabolism assessed as recombinant human CYP1A1-mediated metabolite M3 with m/z of 373.1 formation at 50 uM incubated for 1 hr in presence of reconstituted protein system by LC-MS analysis; assay type: ADME; details: recombinant enzyme; method in brief: as §4
[17] = target: T1, Cytochrome P450 1A1; test: Drug metabolism assessed as recombinant human CYP1A1-mediated metabolite M4 with m/z of 391.1 formation at 50 uM incubated for 1 hr in presence of reconstituted protein system by LC-MS analysis; assay type: ADME; details: recombinant enzyme; method in brief: as §4
[18] = target: T1, Cytochrome P450 1A1; test: Drug metabolism assessed as recombinant human CYP1A1-mediated metabolite M1 with m/z of 327.1 formation at 50 uM incubated for 1 hr in presence of reconstituted protein system by LC-MS analysis; assay type: ADME; details: recombinant enzyme; method in brief: as §4

Question: For CC(C)(C)OC(=O)N1CC(CCl)c2ccccc21 (stereo unspecified), which IC50 [1] is on record?
Answer: The IC50 was over 25 µM.

Question: And the IC50 [2]?
Answer: The IC50 was over 25 µM.

Question: What about the IC50 [3] of the same compound?
Answer: The IC50 was over 25 µM.

Question: And the IC50 [4]?
Answer: Its IC50 is over 25 µM.

Question: What does the source list for COc1ccc2[nH]c(C(=O)N3CC(CCl)c4cc(F)ccc43)cc2c1 (stereo unspecified)?
Answer: IC50 [1]: 18.6 µM; IC50 [2]: 5.04 µM; IC50 [3]: 14.8 µM; IC50 [4]: 6.2 µM; IC50 [5]: 15.8 µM; IC50 [6]: 3.1 µM; IC50 [7]: 5.11 µM; IC50 [8]: 11.9 µM; IC50 [9]: 16.8 µM; Ratio IC50 [10]: 5.1; Ratio IC50 [11]: 3.1; Ratio IC50 [12]: 1.3; Ratio IC50 [13]: 0.9; Drug metabolism [14]: Metabolite_Detected; Drug metabolism [15]: Metabolite_Detected; Drug metabolism [16]: Metabolite_Detected; Drug metabolism [17]: Metabolite_Detected

Question: For COc1ccc2[nH]c(C(=O)N3CC(CCl)c4ccc(O)cc43)cc2c1 (stereo unspecified), which IC50 [1] is on record?
Answer: Its IC50 is 0.038 µM.

Question: And the IC50 [2]?
Answer: Its IC50 is 0.055 µM.

Question: What about the IC50 [3] of the same compound?
Answer: Its IC50 is 0.03 µM.

Question: And the IC50 [4]?
Answer: Its IC50 is 0.035 µM.

Question: What about the Drug metabolism [18] of the same compound?
Answer: Its Drug metabolism is “Metabolite_Detected”.
